Source: ChEMBL document CHEMBL1139482, “Synthesis and evaluation of quindoline derivatives as G-quadruplex inducing and stabilizing ligands and potential inhibitors of telomerase” (J Med Chem, 2005)
Activity calls are given as the source filed them. No cut-off for these calls is given here.

Experiments:
Homo sapiens [1] = species: Homo sapiens; assay: Induction of G-quadruplex in G-rich human telomere 21 DNA assessed as circular dichroism spectral change at 50 uM
How it was run: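 Telo21 at 5 μM strand in 10 mM Tris-HCl pH 7.4, no metal ions, compound at 50 μM. Annealed at 90 °C, cooled slowly, held at 4 °C for several hours. CD recorded 320–200 nm, 16 scans at 100 nm/min, 1 nm bandwidth, buffer baseline subtracted.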

[2] = Dissociation constant, pKa of the compound; format: physicochemical
How it was run: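 UV titration across pH. Molar extinction coefficient read at the two wavelengths where ε changes most between acidic and basic solution, then plotted against pH. pKa taken as the pH midway between the horizontal sections of the curve.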

[3] = Inhibition of telomerase by TRAP assay; design: species or system Homo sapiens
How it was run: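 Cell-free modified TRAP using A2780 ovarian carcinoma extract, 0.04 μg protein. TS primer extended in TRAP buffer pH 8.3 with 68 mM KCl, 1.5 mM MgCl2, 50 μM dNTPs and [32P]dCTP, agent up to 50 μM final, 20 min at 25 °C. Then 31 PCR cycles; products read by denaturing gel phosphorimaging or filter scintillation counting.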

Homo sapiens [4] = species: Homo sapiens; assay: Destruction of parallel G-quadruplexes in mixed G-quadruplex human telomere 21 DNA in presence of 0.1 M potassium
Homo sapiens [5] = species: Homo sapiens; assay: Induction of G-quadruplex in G-rich human telomere 21 DNA in presence of 100 mM K+ ions by EMSA
How it was run: (§1)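 Native-gel shift of 20 μM telo21 in 10 mM Tris-HCl pH 7.4, with or without 100 mM KCl, heated 95 °C for 10 min then cooled. Compound titrated in at increasing concentrations and incubated 4–8 h at room temperature. Run on native 15% PAGE in TBE for 2 h, silver-stained; G-quadruplex and single-strand bands scored.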

Homo sapiens [6] = species: Homo sapiens; assay: Induction of G-quadruplex in G-rich human telomere 21 DNA by EMSA; how it was run: as §1

In the case of `OCCCNc1c2ccccc2nc2c1[nH]c1ccccc12`, the Activity (Homo sapiens [1]) is reported as “Active”, the pKa [2] is reported as 8.3 and the IC50 [3] is reported as 1.55 µM.
In the case of `OCCNc1c2ccccc2nc2c1[nH]c1ccccc12`, the Activity (Homo sapiens [1]) is reported as “Active”, the pKa [2] is reported as 8.3 and the IC50 [3] is reported as 2.35 µM.
For `c1ccc2nc3c(cc2c1)[nH]c1ccccc13` [QUINDOLINE], the pKa [2] was 4.2 and the IC50 [3] was over 138 µM.
For `c1ccc2c(NCCN3CCOCC3)c3oc4ccccc4c3nc2c1`, the Activity (Homo sapiens [1]) was “Active”, the pKa [2] was 8.2 and the IC50 [3] was 4.38 µM.
In the case of `OCCCNc1c2ccccc2nc2c1oc1ccccc12`, the Activity (Homo sapiens [1]) is reported as “Active”, the pKa [2] is reported as 8.2 and the IC50 [3] is reported as 8.12 µM.
With `CN(C)CCNc1c2ccccc2nc2c1[nH]c1ccccc12` the Activity (Homo sapiens [1]) was “Active”, the pKa [2] was 8.3 and the IC50 [3] was 1.12 µM.
In the case of `c1ccc2c(NCCN3CCOCC3)c3[nH]c4ccccc4c3nc2c1`, the Activity (Homo sapiens [1]) is reported as “Active”, the pKa [2] is reported as 8.4 and the IC50 [3] is reported as 0.55 µM. For the same compound, the Activity (Homo sapiens [4]) was “Active”, the Activity (Homo sapiens [5]) was “Active” and the Activity (Homo sapiens [6]) was “Active”.
With `CN(C)CCCNc1c2ccccc2nc2c1[nH]c1ccccc12` the Activity (Homo sapiens [1]) was “Active”, the pKa [2] was 8.4 and the IC50 [3] was 0.44 µM.
For `CN(C)CCNc1c2ccccc2nc2c1oc1ccccc12`, the Activity (Homo sapiens [1]) was “Active”, the pKa [2] was 8.2 and the IC50 [3] was 7.11 µM.
In the case of `CN(C)CCCNc1c2ccccc2nc2c1oc1ccccc12`, the Activity (Homo sapiens [1]) is reported as “Active”, the pKa [2] is reported as 8.3 and the IC50 [3] is reported as 3.29 µM.
For `OCCNc1c2ccccc2nc2c1oc1ccccc12`, the Activity (Homo sapiens [1]) was “Active”, the pKa [2] was 8.2 and the IC50 [3] was 12.3 µM.
